Entries after “also recorded” stand apart in the source; their conditions may differ.
What was measured:
[1] = target: T1, NMT1 (Homo sapiens, UniProt P30419); test: Fluorescence-based NMT1 enzymatic activity assay; type: biochemical
T1 sequence (P30419 109-496): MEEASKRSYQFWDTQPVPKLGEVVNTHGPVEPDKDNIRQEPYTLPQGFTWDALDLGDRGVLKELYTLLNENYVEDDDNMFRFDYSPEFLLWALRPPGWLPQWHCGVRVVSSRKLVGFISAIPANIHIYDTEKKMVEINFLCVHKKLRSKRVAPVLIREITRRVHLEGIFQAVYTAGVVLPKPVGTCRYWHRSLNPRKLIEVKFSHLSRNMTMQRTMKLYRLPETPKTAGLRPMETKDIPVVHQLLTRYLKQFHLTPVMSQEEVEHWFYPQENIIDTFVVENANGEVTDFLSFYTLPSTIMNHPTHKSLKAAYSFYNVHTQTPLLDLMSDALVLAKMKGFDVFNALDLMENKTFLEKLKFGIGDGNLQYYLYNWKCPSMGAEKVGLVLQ

[2] = test system: Src myristoylation; test: Src myristoylation by Click chemistry in SYF1+Src; type: cell-based, mouse; conditions: ectopically expressed Src kinase, SYF1+Src(WT) cells, myristic acid-azide 60 µM
Outline: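 Mouse SYF1 (Src−/−Yes−/−Fyn−/−) fibroblasts were lentivirally transduced with wild-type Src and grown in DMEM with 2% fatty-acid-free BSA. They were pretreated with test compound at 0, 1, 5, 15 or 30 µM for 2 h, then given 60 µM myristic acid-azide. M-PER lysates underwent Click labelling with 40 µM alkyne-biotin and CuSO4. Myristoyl-Src (60 kDa) was detected with streptavidin-HRP, and total Src and GAPDH by immunoblot.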

[3] = test system: Src myristoylation; test: Src myristoylation by Click chemistry in PC-3 cells; type: cell-based; conditions: endogenous Src kinase, myristic acid-azide 60 µM
[4] = test system: pSrc(Y416), pFAK, pAkt; test: Immunoblotting of Src signaling in PC-3 total lysates; type: cell-based; conditions: PC-3 cells
[5] = test system: de novo synthesized Src kinase; test: 293T cells expressing doxycycline inducible Src; type: cell-based
Outline: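 293T-rtTA cells carrying lentiviral TRE/Src(Y529F) in DMEM with 10% FBS; Src induced with or without doxycycline 1 µg/mL plus 0 (DMSO), 15 or 30 µM test compound for 24 h. Lysed in TNE buffer (pH 7.4, protease/phosphatase inhibitors), needle-homogenised, spun 14,000 rpm 10 min (supernatant = cytosol); pellet extracted with 60 mM β-octylglucoside on ice 30 min, spun 14,000 rpm 20 min 4°C (total membrane). Immunoblot: […] antibody, caveolin-1/GAPDH markers.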

[6] = test system: SYF1-Src(Y529F) cells; test: Soft agar colony formation assay; type: cell-based, mouse
[7] = test system: 22Rv1 cells; test: Cell proliferation; type: cell-based; conditions: 22Rv1, B13 for 5 d
Outline: (§1)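 Cells seeded at 3000–5000/well, exposed to a range of test-compound concentrations for 5 d. Medium swapped for 100 µL phenol-red-free medium, 10 µL of 12 mM MTT stock added, 37 °C 4 h; stopped with 100 µL 10% SDS in 0.01 M HCl, further 4 h at 37 °C; absorbance at 570 nm. Mean ± SEM of n=6 wells, two-sided Student's t test.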

[8] = test system: PC-3 cells; test: Cell proliferation; type: cell-based; conditions: PC-3, B13 for 5 d
Outline: as §1

[9] = test system: DU145 cells; test: Cell proliferation; type: cell-based; conditions: DU145, B13 for 5 d
Outline: as §1

[10] = test system: LNCaP cells; test: Cell proliferation; type: cell-based; conditions: B13 for 5 d
Outline: as §1

[11] = test system: PNT2 normal cells; test: Cell proliferation; type: cell-based
[12] = test system: 293T cells; test: Cell proliferation; type: cell-based
[13] = test system: LNCaP, 22Rv1, PC-3, and DU145 cells; test: Cell cycle analysis by flow cytometry; type: cell-based; conditions: tested prostate cancer cells, B13 for 3 d
Outline: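 Cells were grown in ATCC-recommended medium, and after attachment the medium with or without 15 or 30 µM test compound was renewed every 24 h for 3 days. 1 × 10^6 cells were PBS-washed and fixed in 70% ethanol for 1 h at 4 °C. They were stained with propidium iodide/RNase for 30 min in the dark at room temperature. Flow cytometry used 488 nm excitation and 585 nm emission, and G0/G1, S and G2/M percentages were compared with control.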

[14] = test system: PNT2 cells; test: Cell cycle analysis by flow cytometry; type: cell-based
[15] = test system: PC-3 cells; test: Immunoblotting of cell cycle proteins; type: cell-based
[16] = test system: DU145 cells; test: Immunoblotting of cell cycle proteins; type: cell-based
Outline: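 DU145 cells were treated with or without different concentrations of test compound. Lysates were immunoblotted for CDK2, CDK6, cyclin D1, p27 and tubulin.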

[17] = test system: 22Rv1 cells; test: Transwell invasion assay; type: cell-based; conditions: 22Rv1, 15 µM B13
Outline: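 22Rv1 cells at about 80% confluence were serum-starved for 24 h, then seeded in Transwell inserts. The top well held medium with 15 µM test compound or DMSO, and the receiver well held 10% FBS. After 48 h, cells were fixed with 3.7% formaldehyde (2 min) then methanol (20 min). Staining was 0.1% crystal violet for 15 min in the dark at room temperature. Non-migrated cells were swabbed off, and migrated cells were imaged and counted.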

[18] = test system: PC-3 cells; test: Wound-healing; type: cell-based; conditions: PC-3, 15 µM B13
Outline: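 PC-3 cells (8×10^5 per well) were grown 24 h to 95% confluence, then scratched with a 1 mL pipette tip. Wells were washed to remove floating cells and refed with fresh medium containing 15 µM test compound. The wound space was imaged daily.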

[19] = test system: PC-3 xenograft tumors; test: PC-3 xenograft tumor growth; type: in vivo, SCID mice; conditions: 75 mg/kg i.v. twice a week for 6 weeks
[20] = Toxicity in host mice carrying PC-3 xenografts; type: in vivo, SCID mice
[21] = test system: acid ceramidase; conditions: cited from earlier work

For `CCCCCCCCCCCCCC(=O)N[C@H](CO)[C@H](O)c1ccc([N+](=O)[O-])cc1` [B13, N-[(1R,2R)-2-hydroxy-1-(hydroxymethyl)-2-(4-nitrophenyl)ethyl]-tetradecanamide], the IC50 [1] was 77.6 µM, the “Src myristoylation (myristoyl-Src level)” value [2] was “inhibited Src myristoylation” and the “Src myristoylation (myristoyl-Src level)” value [3] was “inhibited Src myristoylation”. For the same compound, the “Src kinase tyrosine phosphorylation [pSrc(Y416)]” value [4] was “inhibited Src kinase tyrosine phosphorylation”, the “pFAK and pAkt levels” value [4] was “down-regulation of pFAK and pAkt” and the “De novo synthesized Src-induced signaling” value ([5]; Dox 1 µg/ml, 15 and 30 µM B13, 24 h) was “suppression of de novo synthesized Src-induced signaling”. The “Non-phosphorylated Src kinase [non-pSrc(Y527)] at the cytoplasmic membrane” value ([5]; doxycycline induced, membrane fraction) was “reduced”, the “Src(Y529F)-induced colony formation (transformation)” value [6] was “the transformation was inhibited” and the Proliferation [7] was “significantly inhibited proliferation; also recorded: significant inhibition”. For the same compound, the Proliferation [8] was “significantly inhibited proliferation; also recorded: significant inhibition”, the Proliferation [9] was “significantly inhibited proliferation” and the Proliferation [10] was “less sensitive”. The Proliferation [11] was “limited effect”, the Proliferation [12] was “did not affect” and the Cell cycle progression [13] was “significantly inhibited”. For the same compound, the Cell cycle [14] was “did not affect the cell cycle”, the “Expression of CDK2, cyclin D1 and p27” value [15] was “decreased expression of CDK2 and cyclin D1, increased expression of p27” and the “Expression of CDK2, cyclin D1 and p27” value [16] was “decreased expression of CDK2 and cyclin D1, increased expression of p27”. For the same compound, the “Expression of CDK6” value [16] was “decreased expression of CDK6”, the Invasion [17] was “suppressed invasion” and the Migration [18] was “suppressed”. The “Size and weight of PC-3 xenograft tumors” value [19] was “significantly inhibited the size and weight”, the Body weight change ([20]; 75 mg/kg i.v. twice a week) was “no significant changes” and the “Organs' weight change” value ([20]; 75 mg/kg i.v. twice a week) was “no significant changes”. The “Pathological toxicity to major organs (liver, kidney, lung; H&E)” value ([20]; 75 mg/kg i.v. twice a week for 6 weeks) was “no observed pathological toxicity” and the “Inhibition of acid ceramidase” value [21] was “can inhibit acid ceramidase”.
In the case of `CCCCCCCCCCCCCCN[C@H](CO)[C@H](O)c1ccc([N+](=O)[O-])cc1` [LCL204], the “Inhibition of acid ceramidase relative to B13” value [21] is given as “higher inhibitory potential than B13”.
